Laboratory results taken from ChEMBL document CHEMBL4513216, “Probing the Open Global Health Chemical Diversity Library for Multistage-Active Starting Points for Next-Generation Antimalarials” (ACS Infect Dis, 2020).

Assay: Toxicity liver stage against HepG2, at 10uM
Assay type: cell-based
Parameters: test concentration 10 uM, cell line HepG2-A16-CD81EGFP
Details: human, HepG2-A16-CD81EGFP cells; read-out: INHIBITION
Outline: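 Uninfected HepG2-A16-CD81EGFP cells, 3 × 10^3 per well, 1536-well, plated on prespotted compound at 10 μM final, parasite-free screening media added to match infected plates; puromycin 10 μM positive, DMSO 0.5% negative; run in parallel with 48 h PbLuc assay at 37 °C, 5% CO2; viability by CellTiter-Glo luminescence, normalized to controls.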

SMILES | cytotoxicity at 10 µM [%]
COCCC1COC2(CCN(C(=O)c3ccncc3)CC2)C1 (configuration not stated) | -74.9
CCc1n[nH]c(C2CN(Cc3csc(COC)n3)CCO2)n1 (configuration not stated) | 0.753
Cc1ccc(NC2CCN(C(=O)c3ccc4c(c3)CCC4)CC2)nn1 | -8.19
Cc1ccc(C(=O)N2CC[C@@H]3[C@H]2CCC(=O)N3CC2CC2)o1 | -0.419
Cc1csc(C2CCCCN2C(=O)c2cc(Cl)c[nH]2)n1 (configuration not stated) | -6.73
Cc1nnc(NC(=O)c2cc(S(=O)(=O)N3CCSCC3)c[nH]2)s1 | -7.01
CCn1cc(NC(=O)NC(CO)Cc2c[nH]c3ccccc23)cn1 (configuration not stated) | -7.03
COC1CCN(C(=O)c2csc(-c3ccccc3F)n2)CC1 | -5.6
O=C(NCCN1CCCC1)c1nc2c(o1)CN(c1ncccn1)C2 | 1.24
CCC(NC(=O)NCc1cc(Cl)ccc1OC)c1noc(C)n1 (configuration not stated) | 4.06
CCc1cnc(CN(C)C2CCN(CCCS(=O)(=O)NC)C2)o1 (configuration not stated) | 7.82
COCCCNC(=O)CN(C)C(=O)c1cc(Cl)ccc1O | -1.84
CCOc1ccc(Br)cc1S(=O)(=O)N(CC)Cc1ccc(N(C)C)cc1 | 14.1
CCCc1ccc(S(=O)(=O)NCCNC(=O)c2ccoc2)cc1 | 7.36
COc1cc(CN2CCCCCC2c2cccs2)cc(OC)c1O (configuration not stated) | 8.6
O=C(Nc1ccccc1)C1=CC2(CCNCC2)c2ccccc21 | 1.54
CCc1cc(NC2CCC(N)CC2)n2nc(C)c(C)c2n1 (configuration not stated) | -4.33
COCCN(Cc1ccoc1)C(=O)c1ccccc1Cl | 9.12
CCNC(=O)NC(=O)C(C)N1CCCc2cc(OC)ccc2C1 (configuration not stated) | 9.86
CO[C@@H]1CCN(Cc2nccn2C)[C@H]1Cc1cccnc1 | -71.5
Cc1cc(NC(=O)CNCc2csc(-c3ncccn3)n2)ccc1Cl | -7.21
Cc1noc([C@H]2C[C@H]3CN(C(=O)C4CCOCC4)CC[C@@H]3O2)n1 | -72.6
OC1(CN2CCCCC2)CCN(c2cccc(C(F)(F)F)n2)C1 (configuration not stated) | -10.4

SMILES | cytotoxicity at 10 µM [%]
CN(Cc1cnc(N)nc1)CC1CCCN(CCc2ccc(Cl)cc2)C1 (configuration not stated) | -0.849
CC(=O)c1sc(C(NC(=O)c2ccccc2)C2CC2)nc1C (configuration not stated) | -15.5
CC(NC(=O)COCC(F)(F)F)c1nnc2n1CCCCC2 (configuration not stated) | -12.3
Cc1ccc(C(=O)NCCN2CCOCC2)cc1N(C)S(C)(=O)=O | 15.1
c1ccc(COC[C@H]2CC[C@H]3[C@H](CCN3Cc3cccnc3)O2)nc1 | -80.2
CC(NC(=O)NCCCN1CCCCCC1=O)c1nncn1C (configuration not stated) | -0.734
Cc1nc(O)cc(C2CCN(Cc3ccc(F)c(F)c3)C2)n1 (configuration not stated) | -11.3
CN(C)S(=O)(=O)N(C)C(c1cccnc1)c1ccc(F)c(F)c1 (configuration not stated) | -3.53
O=C(Cc1ccccc1C(F)(F)F)N1CCC2(CC1)[C@H](O)C[C@@H]2O | -4.87
COCc1cncc2c1CCN(C(=O)c1cscn1)C2 | -104
CC(=O)Nc1nc(C(=O)N2CCCC(c3cc(C)[nH]n3)C2)cs1 (configuration not stated) | -8.85
O=C(Nc1ccc2c(c1)C(=O)NC2=O)c1cccs1 | -4.08
Cc1ccc(NS(=O)(=O)c2cc(C(=O)O)oc2C)c(Br)c1 | 1.83
OCc1ccc(CN(CCCn2ccnc2)Cc2cccnc2)o1 | -6.75
C[S+]([O-])c1nncn1CC(=O)c1cccc(C(F)(F)F)c1 (configuration not stated) | -0.661
CN(C)CCNC(=O)c1noc2c1CN(C(=O)N(C)C)CC2 | 10.6
Cc1nn(C)c(Oc2cccc(F)c2)c1NC(=O)C1CCCO1 (configuration not stated) | -7.64
CN(CCN1CCCC1=O)S(=O)(=O)CC1CCCC1 | 10.4
Cc1ncsc1C(=O)NC1CCN(CCC#N)CC1 | -8.87
COCCN(Cc1cccnc1)S(=O)(=O)c1ccc(F)cc1C | -5.06
O=C1CSc2ccc(C(=O)N3CCCC(n4cccn4)C3)cc2N1 (configuration not stated) | -6.65
CNC(=O)CN1CCCC12CCN(C(=O)c1ccsc1)CC2 | 4.87
Cc1cc(CN2CC[C@H]3OCC[C@@]3(C(=O)NCc3ccco3)C2)no1 | 6.73

SMILES | cytotoxicity at 10 µM [%]
Cc1cc(C)n(CC2CN(CC(=O)Nc3cccnc3)CCO2)n1 (configuration not stated) | -3.1
Cc1nn(C)c(N2CCCN(C)CC2)c1CNC(=O)C(C)(C)C | -12
Cc1cccc(C(=O)NCc2ccc(S(N)(=O)=O)cc2)n1 | -4.25
CC1(C)CN(Cc2c[nH]c(CC3CCCC3)n2)CC[C@]1(C)O | 2.74
COc1ccc2c(c1)CCN(CCC(=O)NC1CCCCC1)CC2 | -11.4
c1ccc(-c2nc(CNC3CCc4ncnn4C3)cs2)cc1 (configuration not stated) | -6.19
CC1CN(C(=O)CN(Cc2ccccc2Br)C2CC2)CCO1 (configuration not stated) | 2.38
CC(C)N1c2sc(-c3ccccc3)nc2CC1C(=O)NC1CCCC1 (configuration not stated) | 10.3
CN(CCSc1nncn1CC(F)(F)F)c1ccccc1 | -1.86
Cn1ncnc1NCc1ccc(F)cc1 | 0.361
COCC(=O)N1CCC2(CC1)CC(N1CCN(C)CC1)CO2 (configuration not stated) | -1.25
O=C1CC(c2ccccc2)C2(CCN(Cc3nccs3)CC2)N1 (configuration not stated) | 4.67
CCn1c(C2CCN(Cc3cc(C)n(NC(C)=O)c3C)CC2)n[nH]c1=O | 4.74
CC(C)CCN1CC2(CCN(C3CCCOC3)CC2)OC1=O (configuration not stated) | 6.31
O=C(CO)N1CCOC2(CCCN(c3ncc(F)cn3)C2)C1 (configuration not stated) | 12.4
CC(=O)N1CCC2(CN(CC3CCCC3)C2)C1 | 2.05
CCn1ccnc1CN1CCC(Oc2ccccc2F)(C(=O)O)CC1 | 6.84
Cc1ccccc1CN(C)C(=O)c1ccoc1 | 2.2
CC(C)OCCN1CCc2cncnc2C1 | -7.52
CCc1nc(CN(C)C2CCN(CCC(=O)N3CCCCC3)C2)no1 (configuration not stated) | -13.4
CC1CCCN(Cc2ccc(OCc3nccn3C)cc2)C1 (configuration not stated) | -11.8
CN(C)c1ccc(C(=O)N2CCN(CC(C)(C)O)CC2)nn1 | -13.3
CC1CCCCN1C(=O)c1ccc(Br)s1 (configuration not stated) | -8.21

SMILES | cytotoxicity at 10 µM [%]
Cc1cccc(C2(CNC(=O)CCNS(C)(=O)=O)CCCC2)c1 | -5.92
O=C(Cn1c(=O)oc2ccccc21)NCC1(O)CCc2ccccc2C1 (configuration not stated) | 5.37
CN(C)c1cc(CNCc2cccc3c2OCCO3)ccn1 | 3.57
CC(C)c1sc(Br)nc1C(=O)NCc1ccncc1 | 1.18
CC(Nc1cccc2c1OCCO2)C(=O)Nc1cccc(C#N)c1 (configuration not stated) | 4.7
CC(C)(C)C(=O)N1CCCC1c1ccc(C(=O)N2CCOCC2)s1 (configuration not stated) | -145
Cc1cccc2cc(CN3CCC(N4CCCC4)CC3)c(=O)[nH]c12 | -3.45
Cn1ccnc1CN1CCN(Cc2noc(-c3ccccc3)n2)CC1 | 1.08
COC(C)Cc1nc(-c2cnn3c(C)cc(C)nc23)no1 (configuration not stated) | -8.11
O=C(c1ccc2c(c1)CCC2)N1CCCCC1C1OCCO1 (configuration not stated) | 0.197
Cc1ccc(NC2CCN(C(=O)CCOCC(F)(F)F)CC2)nn1 | -2.78
O=S1(=O)CCC(CNS(=O)(=O)N2CCc3ccccc3C2)C1 (configuration not stated) | -10.7
Cc1nc(C)n(CC2CCCN2CCCc2ccccc2)n1 (configuration not stated) | -14.1
Cc1nc(C)c(C(=O)N2CCc3c(C)cccc32)o1 | -2.28
O=C(CCC(F)(F)F)NCC1CCCS1 (configuration not stated) | -1.58
O=C(NCC1CC1)[C@@H]1CC[C@@H]2[C@@H](CCN2Cc2ccc(F)c(F)c2)O1 | 8.33
Cc1ccc(CN(CCN(C)C)C(=O)Nc2cnn(C)c2)s1 | 4.16
CN(C(=O)CCN1CCCC1=O)c1cc(C#N)c2ccccc2n1 | 3.33
O=C(CC1CCCN1S(=O)(=O)N1CCCCC1)c1cccs1 (configuration not stated) | 6.31
O=C(NCc1nc(NC2CCCC2)c2cc(Cl)ccc2n1)c1cscn1 | 7.12
CC(C)CN1C(=O)COC[C@@H]1[C@H](O)c1ccc(NC(=O)C2CC2)cc1 | 5.76
O=C(NC1CC1)N1Cc2[nH]nc(COCC3CC3)c2C1 | 13.6
COCC1CN(C(=O)c2cccn2C)Cc2ncnn2C1 (configuration not stated) | -8.97

SMILES | cytotoxicity at 10 µM [%]
Cc1ccc(-c2cc(C(=O)NCCN3CCOCC3)n[nH]2)s1 | -6.45
CO[C@H]1CNC[C@@H]1NC(=O)c1cc(C)nc2c(C)c(C)ccc12 | 0.936
Nc1nc(Nc2ccccc2)cc(N2CCNCC2)n1 | 1.23
CN1CCCC(c2cccc(Cc3ccccc3Cl)n2)C1 (configuration not stated) | 1.03
CC(OCC(F)(F)F)C(=O)N1CCOCC1 (configuration not stated) | -11.9
Cc1nc(SC2CCN(c3sccc3C#N)C2=O)oc1C (configuration not stated) | -4.92
Cc1ccc2c(CC(=O)N(C)CCN(C)C)c(C)[nH]c2c1C | 8.42
O=C(Cn1nc(-c2ccc(F)cc2)oc1=O)NCCc1ccccc1 | -13.5
CNS(=O)(=O)c1ccc(CNC(=O)c2ccccn2)cc1 | 10.2
CN(C)C(=O)CN1CCO[C@H]2CN(Cc3ccoc3)C[C@H]21 | -108
O=C(c1ccno1)N1CCCC(c2ncncc2-c2ccncc2)C1 (configuration not stated) | -19.9
COCCN1CCC2(CC1)CC(CC(N)=O)c1ccc(F)cc12 (configuration not stated) | 8.98
CCOC(C)C(=O)NS(=O)(=O)c1cccc2cc(C)cnc12 (configuration not stated) | -3.14
CCc1nnc(SCc2nonc2C)n1C1CC1 | 0.649
O=C(CC1CCC2(CC1)CCN(Cc1cccnc1)CC2)N1CC=CC1 | -2.13
COc1ccccc1CNCc1nn(-c2ccccc2)c2c1CCC2 | 34.4
COCC(=O)N1C[C@@H](c2cccc(OC)c2)[C@@]2(CCCCC(=O)N2)C1 | 1.62
O=C1CN(C(=O)c2cccc(C(F)(F)F)c2)CC(O)CN1CC1CC1 (configuration not stated) | -4.65
O=C(c1ccncc1F)N1Cc2nc(COCC3CC3)oc2C1 | -99.9
C[C@@H]1CN(Cc2cccnc2)C[C@]12CCN(CCN1CCCC1)C2=O | -6.04
